This is one part of a sample in which hits are shown more often than they occur.
FXN GAA850 act = increases GAA850 frataxin promoter reporter activity; activation, % at 6 µM; HEK293 lucGAA850 FXN promoter luciferase reporter, 24 h; percent of 10 µM SAHA response; 0.56% of 360,000 active;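 active means activation above the average of all compounds screened plus 3 SD, cutoff fixed separately per campaign, cut at about 7.5% in these data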;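 further: 0% = DMSO wells and 100% = 10 µM SAHA wells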
CHOP inhibitor = blocks CHOP induction under ER stress; AID 2732; inhibition, % at 10 µM; 3.8% of 220,000 active; CHO-K1 CHOP-promoter luciferase, tunicamycin-induced, 15-18 h;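 active means compounds that reduced the stress-induced luciferase reporter signal by more than about 70% of percent inhibition, limit read from the data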;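 further: 0% = tunicamycin plus vehicle and 100% = wells without tunicamycin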
UPR XBP1 act = adaptive UPR (XBP1) activation. 0.33% of 330,000 active. CHO-XBP1 luciferase reporter, IRE1-XBP1 UPR activation, luminescence; percent of tunicamycin response, DMSO as zero. activation, % at 20 µM;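 active means versus positive control, 20 µM dose yields 30% or more activation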;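 further: 100% = tunicamycin at 10 µg/mL and 0% = DMSO only wells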
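Material – CHO cell line with stable XBP1 luciferase reporter · Buffer or medium – F12 plus 10% FBS · Compound – single point, 20 µM final compound, 1% DMSO · Schedule – 16-18 h cell attachment at 37 °C, then 6 h compound exposure · Signal – Steady-Glo luminescence read · Benchmarks – high control tunicamycin 10 µg/mL final, low control DMSO vehicle only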
CHOP UPR activ = apoptotic UPR (CHOP) activation. 0.34% of 330,000 active. CHO-CHOP luciferase reporter, luminescence; percent of tunicamycin response over DMSO baseline. activation, % at 10 µM;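 active means at 10 µM dose, activation of 40% or more, normalized to positive control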;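 further: 100% = tunicamycin at 10 µg/mL and 0% = DMSO alone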
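System: CHO CHOP reporter cells. Amount: 500 cells per well. Buffer or medium: F12 medium, 10% FBS. Compound dosing: one dose, 10 µM in 0.5% DMSO. Incubation: 6 h compound exposure at 37 °C after overnight seeding. Technique: Steady-Glo luciferase luminescence. Benchmarks: tunicamycin and DMSO controls.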
Numbers without * were called inactive; · = no result shown.

SMILES	FXN GAA850 act	CHOP inhibitor	UPR XBP1 act	CHOP UPR activ
O=C(CS(=O)c1ccc(C(F)(F)F)cc1[N+](=O)[O-])Oc1ccccc1 (centres undefined)	7	88*	0	16
COCCNC(=O)C1(C)CCCN(Cc2sc(C)nc2C)C1 (centres undefined)	0	·	·	·
O=[N+]([O-])c1cccc(CON=Cc2cc(Cl)ccc2O)c1	0	·	·	·
O=C(Oc1nsnc1N1CCOCC1)N1CCCCC1	3	·	-2	-3
C(=C\c1ccc2ccccc2n1)/c1ccccc1	-2	71*	-8	-5
OC(c1ccco1)c1nc(-c2cccs2)cs1 (centres undefined)	2	·	·	·
CCc1ccc2[nH]c(=O)c(CN(Cc3ccccc3)C(=O)Nc3ccccc3OC)cc2c1	-5	73*	5	1
Cc1ccccc1OCc1nnc(SCC(=O)Nc2ccc3nc(SCC(=O)NC(C)(C)C)sc3c2)n1C	-4	73*	-8	-3
CC(C)c1ccc2c(c1)C(c1cccs1)=NNC(c1ccncc1)=N2	1	22	4	3
O=C(CCc1nnc(Cc2cccc(C(F)(F)F)c2)o1)NC1CC1	5	78*	0	2
CC(C)c1ccccc1NC(=O)Nc1nc(C(N)Cc2ccc(C(F)(F)F)cc2)cs1 (centres undefined)	-2	·	·	·
O=C(Cn1c2ccc(F)cc2c2nc3n(c(=O)c21)CCS3)Nc1ccccc1F	·	11	3	-1
C/C(=N/Nc1ccc([N+](=O)[O-])cc1)c1ccc(C)cc1C	5	94*	2	2
COc1ccc(C(C)(O)c2nc(-c3ccc(Cl)cc3)cs2)cc1 (centres undefined)	1	·	·	·
Nn1c(SCC(=O)N2CCCC2)nnc1-c1cccs1	2	·	·	·
COc1cc(CNC(=O)c2cc(-c3ccc(OC)cc3C)n[nH]2)cc(OC)c1	-1	·	·	·
CCOC(=O)c1sc(NC(=O)c2ccc(S(=O)(=O)N3CCCCCC3)cc2)nc1-c1ccccc1	0	12	-1	0
CCOc1ccc(CNc2cccc(SC)c2)cc1	0	87*	2	-1
Cc1ccc(NC(=O)c2cc(S(=O)(=O)N3CCCCC3)ccc2N2CCOCC2)cc1S(=O)(=O)N(C)C	0	·	·	·
O=C(/C=C/c1ccccc1)NC(NC(=S)Nc1ccc(Cl)cc1Cl)C(Cl)(Cl)Cl (centres undefined)	-3	81*	6	31
O=C(CNC(=S)N(Cc1ccccc1)Cc1ccccc1F)NCc1ccc(Cl)cc1	-1	78*	·	·
Cc1c(N=C2N=C(NC(=O)Nc3ccc(Cl)cc3)c3ccccc32)c(=O)n(-c2ccccc2)n1C	-2	92*	25	3
Cc1nc2cc(-c3ccc(Cl)cc3)nn2c(C)c1CCC(=O)NCc1ccco1	-9	74*	-2	0
Cc1ccc(-c2csc(/C=C3\SC(C)C(=O)N3CC(=O)Nc3ccccc3F)n2)cc1 (centres undefined)	0	93*	-1	2
COC(=O)c1c(NC(=O)COC(=O)c2ccc(C)s2)sc2c1CCCCC2	4	72*	2	0
SMILES	FXN GAA850 act	CHOP inhibitor	UPR XBP1 act	CHOP UPR activ
O=[N+]([O-])c1ccc(N=Nc2ccc(O)c3ccccc23)cc1	-1	·	·	·
OCCN(CC(O)Cn1ccc2ccccc21)CC(O)Cn1ccc2ccccc21 (centres undefined)	1	14	0	-1
COCCN(CC(=O)Nc1cccc(C)c1C)C(=O)/C=C/c1ccc2c(c1)OCCO2	1	·	·	·
CCOc1cc2[nH]c(=S)n(C3CC3)c(=O)c2cc1OCC	-1	-18	-2	2
O=C(CSc1nnnn1-c1ccccc1)Nc1ccc(Cl)cc1	0	88*	1	1
CCCCCCCCOC(=O)c1cc([N+](=O)[O-])c(Sc2ncnc3nc[nH]c23)c([N+](=O)[O-])c1	0	·	·	·
Cc1cc(C)c(OCC(=O)N/N=C/c2ccc3c(c2)OCO3)c(C)c1	-1	73*	1	-1
COc1cc(O)c(CC=C(C)C)c(O)c1C(=O)CCc1ccc(O)cc1	0	89*	4	4
Cc1ccc(N2C(=O)c3cccc4c(N5CCN(C)CC5)ccc(c34)C2=O)c2cccnc12	·	37	3	0
Cc1ccc(NC(=O)Nc2ccc([N+](=O)[O-])cc2)nc1	4	70*	1	4
CC(CN1CCOCC1)OC(=O)c1ccc(Br)cc1 (centres undefined)	0	92*	11	7
C=CCN1C(=O)/C(=C/c2ccc(OCC(=O)O)cc2)S/C1=N/c1nccs1	3	17	-2	1
O=C(CNCC1CCCCC1)Nc1ccccc1N1CCCCC1	-1	79*	2	0
CCc1cccc(NC(=O)Nc2ccc3c(c2)OCO3)c1	3	0	8	3
O=C(Oc1nsnc1N1CCOCC1)N1CCOCC1	0	71*	-1	-2
CCOc1ccccc1NC(=O)Cn1nnc(C(=O)Nc2ccccc2Cl)c1N	3	73*	-2	4
CCCNS(=O)(=O)c1ccc(CCC(=O)Nc2cc(Cl)ccc2Oc2ccccc2)cc1	-2	90*	·	·
COc1ccc(CNC(=O)c2cc(-c3ccncc3)nc3c(C)cc(C)cc23)cc1OC	-5	89*	-2	2
CCNC(=O)C1(C)CCN(C(=O)CCc2ccccc2)C1 (centres undefined)	2	·	·	·
C=CCCc1ccc(C#N)c(SCc2c(C(=O)OCC)c3cc(OC(C)=O)c(Br)cc3n2C)n1	-5	72*	-3	6
N#CC1=C(N)C(C#N)(C#N)[C@H](c2ccoc2)[C@H]2CN(Cc3ccccc3)CC=C12	0	·	37*	0
COc1ccccc1CCC(=O)Nc1ccc2c(c1)c(=O)n(C)n2C	1	·	·	·
C[C@@H]1CN([C@H](C)CO)C(=O)Cc2cc(NS(=O)(=O)c3ccc(F)cc3)ccc2O[C@H]1CN(C)Cc1ccc(C(=O)O)cc1	-1	·	-3	1
C=Cc1ccc(Cn2c(C)c(C(=O)NCc3ccc(C#N)cc3)sc2=O)cc1	-3	·	·	·
Cc1ccc(S(=O)(=O)n2cccc2/C=C/[N+](=O)[O-])cc1	7	·	·	·
SMILES	FXN GAA850 act	CHOP inhibitor	UPR XBP1 act	CHOP UPR activ
Cc1ccc(C(=O)CSc2nnc(CNc3ccc(C)cc3C)o2)cc1	0	72*	4	0
O=C(O)c1ccc2c(c1)C(=O)N(CCC1=CCCCC1)C2=O	-2	-4	-2	0
Cc1cccc(NC(=O)Cc2nnc(NC(=O)Nc3ccccc3F)s2)c1	2	57	4	1
COc1ccc(NC(=O)Nc2nnc([C@@H]3C[C@H](O)[C@@H](CO)O3)s2)cc1	-1	·	·	·
Cc1cc2c(N=NC(=O)CCc3ccccc3)c(O)[nH]c2cc1Br	2	83*	-3	-1
CCOC(=O)C1(C)CCCN(C(=O)Cc2ccc3ccccc3c2)C1 (centres undefined)	0	·	·	·
